# Experiments:
# [1] = Inhibition of HCV NS5B RNA polymerase S282T mutant assessed as incorporation of 32P-UMP into RNA; set-up: species or system Hepacivirus hominis
# How it was run: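 Purified 21-aa C-terminally truncated NS5B (S282T; wild type for comparison) on minus-IRES template, run in 50 mM HEPES pH 7.5 with 1 mM MgCl2, 0.75 mM MnCl2, 2 mM DTT and [α-32P]UTP at 27°C. Natural substrate and inhibitor were both varied against fixed remaining NTPs (UTP 10 μM, others 100 μM). Product was membrane-captured and counted. Ki was obtained by fitting a competitive inhibition equation.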
# [2] = Inhibition of HCV NS5B RNA polymerase assessed as incorporation of 32P-UMP into RNA; set-up: species or system Hepacivirus hominis
# How it was run: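 Steady-state Ki against truncated NS5B (wild-type and S282T) on minus IRES template, 27°C, HEPES pH 7.5 with Mg2+/Mn2+/DTT and [α-32P]UTP. For ATP analog, UTP 10, GTP and CTP 100 μM, ATP and inhibitor varied. For CTP analogs, UTP 10, ATP and GTP 100 μM, CTP and inhibitor varied. Membrane-bound product counted, rates fit to competitive inhibition.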
Compound,Ki [1] [µM],Ki [2] [µM]
C[C@@]1(O)[C@H](O)[C@@H](COP(=O)(O)OP(=O)(O)OP(=O)(O)O)O[C@H]1n1cnc2c(N)ncnc21,21.8,1.5
C[C@@]1(O)[C@H](O)[C@@H](COP(=O)(O)OP(=O)(O)OP(=O)(O)O)O[C@H]1n1ccc(N)nc1=O [2'-C-METHYLCYTIDINE TRIPHOSPHATE],3.8,1.6
C[C@@]1(F)[C@H](O)[C@@H](COP(=O)(O)OP(=O)(O)OP(=O)(O)O)O[C@H]1n1ccc(N)nc1=O [PSI-6130-TP],2.5,4.3

# Reference: ChEMBL document CHEMBL1142170, “Mechanism of activation of beta-D-2'-deoxy-2'-fluoro-2'-c-methylcytidine and inhibition of hepatitis C virus NS5B RNA polymerase” (Antimicrob Agents Chemother, 2007)
